Laboratory results as given in ChEMBL document CHEMBL2380224, “Fragment-based ligand design of novel potent inhibitors of tankyrases” (J Med Chem, 2013).
Converted amounts (≈) assume the structure as drawn.

Tests used:
[1] = biological target: T1, Poly [ADP-ribose] polymerase tankyrase-2 (Homo sapiens) (UniProt Q9H2K2); assay: Binding affinity to TNKS2 PARP domain (947 to 1162) (unknown origin) expressed in Escherichia coli BL21(DE3) assessed as thermal stabilization at 125 uM by differential scanning flourimetric analysis
T1 sequence (whole entry): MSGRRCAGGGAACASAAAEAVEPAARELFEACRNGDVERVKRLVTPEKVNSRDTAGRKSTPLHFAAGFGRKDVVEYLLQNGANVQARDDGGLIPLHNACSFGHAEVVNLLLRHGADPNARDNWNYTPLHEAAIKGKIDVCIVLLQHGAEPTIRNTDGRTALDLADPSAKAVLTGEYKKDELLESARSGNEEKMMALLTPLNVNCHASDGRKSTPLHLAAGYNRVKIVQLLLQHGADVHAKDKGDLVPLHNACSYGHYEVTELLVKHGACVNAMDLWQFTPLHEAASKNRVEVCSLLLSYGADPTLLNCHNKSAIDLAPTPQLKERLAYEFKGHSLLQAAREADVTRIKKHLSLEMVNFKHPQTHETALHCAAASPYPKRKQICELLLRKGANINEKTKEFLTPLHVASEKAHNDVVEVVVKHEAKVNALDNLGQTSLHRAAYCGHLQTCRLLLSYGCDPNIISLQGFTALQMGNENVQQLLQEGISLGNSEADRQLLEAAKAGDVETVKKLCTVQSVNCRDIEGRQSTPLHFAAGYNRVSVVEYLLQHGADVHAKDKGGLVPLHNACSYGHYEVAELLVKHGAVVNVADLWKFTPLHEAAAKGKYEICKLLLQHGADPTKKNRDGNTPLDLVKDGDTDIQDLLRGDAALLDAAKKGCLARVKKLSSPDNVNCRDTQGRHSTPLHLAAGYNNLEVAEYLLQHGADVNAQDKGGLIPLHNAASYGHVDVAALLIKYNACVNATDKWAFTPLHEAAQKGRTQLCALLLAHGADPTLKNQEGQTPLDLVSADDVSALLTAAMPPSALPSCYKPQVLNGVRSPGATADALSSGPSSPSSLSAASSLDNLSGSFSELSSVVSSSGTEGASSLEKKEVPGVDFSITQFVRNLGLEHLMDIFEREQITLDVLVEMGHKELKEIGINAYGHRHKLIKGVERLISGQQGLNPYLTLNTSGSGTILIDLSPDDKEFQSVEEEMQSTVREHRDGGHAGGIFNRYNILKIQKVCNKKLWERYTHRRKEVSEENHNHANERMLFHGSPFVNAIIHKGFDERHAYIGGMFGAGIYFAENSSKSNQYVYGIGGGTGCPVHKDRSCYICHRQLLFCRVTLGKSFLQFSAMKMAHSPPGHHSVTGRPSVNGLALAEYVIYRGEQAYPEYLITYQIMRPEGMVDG
Summary of the method: (§1)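 DSF dose−response. TNKS2 at 0.2 mg/mL with SYPRO Orange (5×). Compounds were serially diluted in 100% DMSO at 50× the assay concentration. Chymotrypsin (1/100 TNKS2 mass equivalents) was added to the protein–dye mix just before the run. Scanned 25−80 °C at about 2 °C/min, ex 490/em 575 nm, and Tm shift was taken against the DMSO control.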

[2] = biological target: T2, Poly [ADP-ribose] polymerase tankyrase-2 (Homo sapiens, UniProt Q9H2K2); assay: Inhibition of auto-PARsylation of GST-tagged TNKS2 PARP domain (947 to 1162) (unknown origin) expressed in Escherichia coli BL21(DE3) after 2 hrs by LC/MS analysis
T2 sequence (Q9H2K2 whole entry): T1 sequence (whole entry)

[3] = biological target: T2, Poly [ADP-ribose] polymerase tankyrase-2; assay: Binding affinity to 6His-tagged TNKS2 PARP domain (947 to 1162) (unknown origin) expressed in Escherichia coli BL21(DE3) by surface plasmon resonance analysis
Summary of the method: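 SPR on a Biacore instrument. Running buffer: 20 mM PBS pH 7.4, 0.05% Tween20, 2% DMSO. His-tagged TNKS2 (20 μg/mL in 20 mM PBS pH 7.4) was capture-coupled at 10 μL/min onto a Ni²⁺/NHS doubly preactivated NTA chip, to a target of 5000 RU.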

[4] = Thermodynamic solubility of the compound in pION buffer at 500 uM after 18 hrs at pH 4.0 by UV-spectrophotometric analysis; format: physicochemical; conditions: read-out: Therm_solubility
Summary of the method: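 A 50 mM DMSO stock was diluted into pH 4.0 pION buffer (final 500 μM test compound) and incubated sealed for 18 h. Samples were vacuum filtered, discarding the first filtrate used to wet the filter. Filtrate was mixed 1:1 with 1-propanol for UV read-out.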

[5] = biological target: T3, Protein mono-ADP-ribosyltransferase TIPARP (Homo sapiens) (UniProt Q7Z3E1); assay: Inhibition of PARP7 (unknown origin) at 10 uM relative to control
T3 sequence (whole entry): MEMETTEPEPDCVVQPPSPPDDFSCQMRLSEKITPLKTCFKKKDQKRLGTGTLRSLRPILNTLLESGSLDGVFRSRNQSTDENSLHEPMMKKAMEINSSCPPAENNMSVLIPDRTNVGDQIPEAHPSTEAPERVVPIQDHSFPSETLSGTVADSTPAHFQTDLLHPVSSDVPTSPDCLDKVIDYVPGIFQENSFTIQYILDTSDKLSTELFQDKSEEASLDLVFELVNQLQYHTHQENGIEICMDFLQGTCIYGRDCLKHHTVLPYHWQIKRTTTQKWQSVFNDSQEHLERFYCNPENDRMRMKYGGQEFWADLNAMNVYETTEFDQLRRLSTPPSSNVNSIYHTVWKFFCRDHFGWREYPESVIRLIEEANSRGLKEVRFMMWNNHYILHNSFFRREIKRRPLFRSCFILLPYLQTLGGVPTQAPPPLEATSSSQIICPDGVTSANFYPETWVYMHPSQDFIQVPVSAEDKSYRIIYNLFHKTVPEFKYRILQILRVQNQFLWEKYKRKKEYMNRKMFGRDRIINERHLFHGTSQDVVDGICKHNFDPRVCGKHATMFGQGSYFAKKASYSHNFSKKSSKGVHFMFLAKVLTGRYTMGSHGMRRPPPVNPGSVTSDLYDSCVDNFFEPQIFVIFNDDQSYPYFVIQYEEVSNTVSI

[6] = biological target: T4, Protein mono-ADP-ribosyltransferase PARP11 (Homo sapiens) (UniProt Q9NR21); assay: Inhibition of PARP11 (unknown origin) at 10 uM relative to control
T4 sequence (whole entry): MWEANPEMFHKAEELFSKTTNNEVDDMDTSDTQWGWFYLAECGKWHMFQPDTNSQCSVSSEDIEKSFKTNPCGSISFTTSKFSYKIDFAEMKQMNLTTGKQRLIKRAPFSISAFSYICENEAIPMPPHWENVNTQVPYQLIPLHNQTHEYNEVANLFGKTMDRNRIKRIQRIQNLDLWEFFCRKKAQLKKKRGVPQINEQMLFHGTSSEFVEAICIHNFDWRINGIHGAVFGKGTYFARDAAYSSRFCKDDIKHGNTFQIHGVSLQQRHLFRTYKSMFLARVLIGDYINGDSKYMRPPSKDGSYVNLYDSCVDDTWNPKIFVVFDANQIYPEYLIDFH

[7] = biological target: T1, Poly [ADP-ribose] polymerase tankyrase-2 (Homo sapiens); assay: Binding affinity to TNKS2 PARP domain (947 to 1162) (unknown origin) expressed in Escherichia coli BL21(DE3) assessed as thermal stabilization by differential scanning flourimetric analysis; summary of the method: as §1
[8] = biological target: T1, Poly [ADP-ribose] polymerase tankyrase-2 (Homo sapiens); assay: Binding affinity to TNKS2 PARP domain (947 to 1162) (unknown origin) expressed in Escherichia coli BL21(DE3) assessed as thermal stabilization at 1 mM by differential scanning flourimetric analysis
Summary of the method: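 Fragment screen by DSF. TNKS2 at 0.2 mg/mL with SYPRO Orange (5×). Compound added from 50 mM DMSO stocks, giving final 1 mM and 2% DMSO; DMSO controls on each plate. Scanned 25−80 °C at about 2 °C/min, fluorescence ex 490/em 575 nm. Curves inspected visually; Tm fitted to sigmoidal transitions.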

[9] = biological target: Protein mono-ADP-ribosyltransferase PARP6 (Homo sapiens, UniProt Q2NL67); assay: Inhibition of PARP6 (unknown origin)
Chain of Protein mono-ADP-ribosyltransferase PARP6 (Q2NL67 whole entry): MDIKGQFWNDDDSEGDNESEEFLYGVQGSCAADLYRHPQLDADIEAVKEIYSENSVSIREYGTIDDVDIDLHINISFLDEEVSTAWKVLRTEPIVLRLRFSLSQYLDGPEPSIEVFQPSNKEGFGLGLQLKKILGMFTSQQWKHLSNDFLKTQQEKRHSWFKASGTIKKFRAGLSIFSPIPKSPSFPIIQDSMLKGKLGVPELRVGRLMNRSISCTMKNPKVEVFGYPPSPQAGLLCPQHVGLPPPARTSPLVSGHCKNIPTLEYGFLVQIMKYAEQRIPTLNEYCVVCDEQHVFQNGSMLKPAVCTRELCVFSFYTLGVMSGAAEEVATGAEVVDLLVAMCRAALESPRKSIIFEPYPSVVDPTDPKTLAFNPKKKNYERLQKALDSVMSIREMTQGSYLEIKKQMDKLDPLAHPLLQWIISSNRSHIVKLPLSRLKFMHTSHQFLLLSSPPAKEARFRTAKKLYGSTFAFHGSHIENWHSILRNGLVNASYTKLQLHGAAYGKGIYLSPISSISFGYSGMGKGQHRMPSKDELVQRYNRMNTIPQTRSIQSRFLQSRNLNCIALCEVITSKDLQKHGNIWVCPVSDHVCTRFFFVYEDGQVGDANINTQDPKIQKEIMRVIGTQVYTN

ΔTm [1] [°C]	IC50 [2] [nM]	Kd [3] [nM]	SMILES	other results
1.5	1370	–	COc1ccccc1-c1ccc2c(C)cc(=O)[nH]c2c1	–
3.1	310	–	Cc1cc(=O)[nH]c2cc(-c3ccc(F)cc3)ccc12	–
9.9	22	18	Cc1cc(=O)[nH]c2cc(-c3ccc(C(=O)NCCN4CCOCC4)cc3Cl)ccc12	solubility thermodynamic at 18 h, 500 µM [4]: 42.6 µg/mL (≈ 100 µM)
4.4	150	–	Cc1cc(=O)[nH]c2cc(-c3cccc(F)c3)ccc12	–
–	–	–	O=C(c1cc(Cc2n[nH]c(=O)c3ccccc23)ccc1F)N1CCN(C(=O)C2CC2)CC1	inhibition [5]: 84%; inhibition [6]: 72%
–	–	–	O=c1[nH]nc(Cl)c2ccccc12	Activity [7]: Dose-dependent effect; ΔTm [8]: 1.3 °C
–	–	–	Oc1nc(-c2ccc(C(F)(F)F)cc2)nc2c1CSCC2	IC50 [9]: > 10 µM
0.6	> 20000	–	Cc1cc(=O)[nH]c2ccc(-c3ccccc3)cc12	–
10.1	9	16	COCCNC(=O)c1ccc(-c2ccc3c(C)cc(=O)[nH]c3c2)c(Cl)c1	–
9.4	39	39	Cc1cc(=O)[nH]c2cc(-c3ccc(N)cc3Cl)ccc12	–
6.3	9	57	Cc1cc(=O)[nH]c2cc(-c3ccccc3Cl)ccc12	solubility thermodynamic at 18 h, 500 µM [4]: < 0.1 µg/mL
–	> 20000	–	Oc1ccc2ccccc2n1	–
7.4	21	–	Cc1cc(=O)[nH]c2cc(-c3ccc(C(=O)O)cc3Cl)ccc12	solubility thermodynamic at 18 h, 500 µM [4]: 4.3 µg/mL (≈ 13.7 µM)
3.2	180	900	Cc1cc(=O)[nH]c2cc(-c3ccccc3)ccc12	solubility thermodynamic at 18 h, 500 µM [4]: 0.65 µg/mL (≈ 2.76 µM)
–	12000	–	Cc1cc(=O)[nH]c2ccccc12	ΔTm [8]: 1.1 °C
